Assay results taken from ChEMBL document CHEMBL3808278, “Design, Synthesis, and Biological Evaluation of Imidazo[1,5-a]quinoline as Highly Potent Ligands of Central Benzodiazepine Receptors” (J Med Chem, 2016).
The source made the active and inactive calls. The rule behind the calls is not given here.

Key:
[1] = Displacement of [3H]-flumazenil from central-type benzodiazepine receptor in bovine cortical membrane after 90 mins by liquid-phase scintillation beta-counting method; type: cell membranes, Bos taurus
Summary of the method: (§1)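 Competition binding against radiolabelled antagonist [3H]flumazenil in cortical membranes (bovine; human where listed); Ki reported as mean ± SEM of three independent determinations.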

Bos taurus [2] = organism: Bos taurus; assay: Displacement of [3H]-flumazenil from central-type benzodiazepine receptor in bovine cortical membrane at 1000 nM after 90 mins by liquid-phase scintillation beta-counting method; type: cell membranes; summary of the method: as §1
Mus musculus [3] = assay: Anxiolytic activity in mouse assessed as increase in time spent in light box at 1 mg/kg, sc administered 30 mins before test by light-dark box test; type: functional, organism-based
Summary of the method: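 Mice, light-dark box test for anxiolytic effect; agent given subcutaneously (1 mg kg-1) 30 min before testing; time in light box recorded; mean ± SEM of at least 10 mice; significance vs vehicle-treated mice.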

Brain [4] = assay: Neuroprotective activity against oxygen-glucose deprivation and reoxygenation-induced injury in Sprague-Dawley rat brain cortical slices assessed as maximum recovery in LDH release at 5 uM treated during 90 mins of reperfusion phase measured after 90 mins by spetrophotometric method; type: functional
Summary of the method: (§2)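 Rat brain cortical slices in ACSF underwent 30 min oxygen/glucose deprivation, then 90 min reoxygenated ACSF (reperfusion). Controls were kept 120 min in ACSF. Compounds (0.1–100 µM) were added only during reperfusion, and LDH release was measured. Data are means ± SEM of at least 4 experiments, analysed by ANOVA with Dunnett post test. The effective concentration is that giving the largest reduction, and recovery is the % reversion at that concentration.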

Mus musculus [5] = assay: Neurotoxicity in mouse assessed as effect on neurological and muscular abilities at 10 mg/kg, po after 30 mins by Hole-Board test; type: toxicity, organism-based; settings: in vivo, 0.5 h
Summary of the method: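 Hole-board test 30 min after oral dosing at 10 mg kg-1 counted movements (motor activity) and head inspections (exploratory activity). Values are mean ± SEM of at least 10 mice, compared with vehicle controls.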

Mus musculus [6] = organism: Mus musculus; assay: Myorelaxant effect in mouse assessed as effect on motor coordination after 30 mins by rotarad test; type: organism-based; settings: in vivo, 0.5 h
Summary of the method: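 Rota-rod test of motor coordination in mice, with compounds given per os 30 min before testing. Values are mean ± SEM of at least 10 mice.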

Bos taurus [7] = organism: Bos taurus; assay: Selectivity ratio, ratio of Ki for central-type benzodiazepine receptor in bovine cortical membrane to Ki for central-type benzodiazepine receptor in bovine cortical membrane in presence of 50 uM of GABA; type: cell membranes
Mus musculus [8] = assay: Antiamnestic activity in mouse assessed as prevention of scopalamine-induced amnesia at 10 mg/kg, po administered 30 mins before test by passive avoidance test; type: functional, organism-based
Summary of the method: (§3)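 Passive avoidance in mice: compounds were given per os 30 min before the test, and scopolamine 1.5 mg kg-1 i.p. immediately after the punishment. Read-out was time recorded during the retention session. Values are mean ± SEM of at least 10 mice, compared with vehicle-treated animals.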

Mus musculus [9] = assay: Antiamnestic activity in scopolamine induced mouse amnesia model assessed as time of retention session in light box at 30 mg/kg, po administered 30 mins before test by passive avoidance test (reference value: 44.8 +/- 8.1 secs); type: functional; summary of the method: as §3
Mus musculus [10] = assay: Anxiolytic activity in mouse assessed as increase in time spent in light box at 1 mg/kg, po administered 30 mins before test by light-dark box test; type: functional, organism-based
Summary of the method: (§4)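 Light-dark box in mice measured time in the light compartment. Compounds were given per os 30 min before testing, and diazepam 1 mg kg-1 subcutaneously as reference. Values are mean ± SEM of at least 10 mice, compared with vehicle-treated animals.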

Mus musculus [11] = assay: Anxiolytic activity against mouse assessed as increase in time spent in light box at 10 mg/kg, po administered 30 mins before test by light-dark box test; type: functional, organism-based; summary of the method: as §4
Mus musculus [12] = assay: Anxiolytic activity in mouse assessed as time spent in light box at 30 mg/kg, po administered 30 mins before test by light-dark box test; type: functional; summary of the method: as §4
Rattus norvegicus [13] = organism: Rattus norvegicus; assay: Antagonist activity at central-type benzodiazepine receptor in Sprague-Dawley rat cerebrocortical synaptoneurosomes assessed as decrease in 36Cl- flow after 10 secs by liquid-phase scintillation beta-counting method
Mus musculus [14] = assay: Anxiolytic activity in mouse assessed as time spent in light box at 10 mg/kg, po administered 30 mins before test by light-dark box test; type: functional; summary of the method: as §4
Mus musculus [15] = assay: Anxiolytic activity in po dosed mouse assessed as increase in time spent in light box administered 30 mins before test by light-dark box test; type: functional, organism-based; summary of the method: as §4
Mus musculus [16] = assay: Antiamnestic activity in scopolamine induced mouse amnesia model assessed as time spent in light box at 3 mg/kg, po administered 30 mins before test by passive avoidance test (reference value: 44.8 +/- 8.1 secs); type: functional; summary of the method: as §3
Mus musculus [17] = assay: Anxiolytic activity in mouse assessed as time spent in light box at 3 mg/kg, po administered 30 mins before test by light-dark box test; type: functional; summary of the method: as §4
Rattus norvegicus [18] = organism: Rattus norvegicus; assay: Inverse agonist activity at central-type benzodiazepine receptor in Sprague-Dawley rat cerebrocortical synaptoneurosomes assessed as decrease in 36Cl- flow after 10 secs by liquid-phase scintillation beta-counting method
Brain [19] = assay: Neuroprotective activity against oxygen-glucose deprivation and reoxygenation-induced injury in Sprague-Dawley rat brain cortical slices assessed as maximum recovery in LDH release at 50 uM treated during 90 mins of reperfusion phase measured after 90 mins by spetrophotometric method; type: functional; summary of the method: as §2
Rattus norvegicus [20] = organism: Rattus norvegicus; assay: Partial agonist activity at central-type benzodiazepine receptor in Sprague-Dawley rat cerebrocortical synaptoneurosomes assessed as increase in 36Cl- influx after 10 secs by liquid-phase scintillation beta-counting method
Mus musculus [21] = assay: Antiamnestic activity in scopolamine induced mouse amnesia model assessed as time spent in light box at 1 mg/kg, po administered 30 mins before test by passive avoidance test; type: functional, organism-based; summary of the method: as §3
Mus musculus [22] = assay: Antiamnestic activity in scopalamine-induced mouse amnesia model assessed as time spent in light box at 10 mg/kg, po administered 30 mins before test by passive avoidance test (reference value: 44.8 +/- 8.1 secs); type: functional; summary of the method: as §3

**Q.** For `Cc1c(-c2ccccc2)c2ccccc2n2cnc(C(=O)N(C)Cc3ccccc3)c12`, which Ki [1] is on record?
**A.** Its Ki is greater than 1000 nM.

**Q.** What about the inhibition (Bos taurus [2]) of the same compound?
**A.** The inhibition was 19%.

**Q.** With `CN1C(=O)CN=C(c2ccccc2)c2cc(Cl)ccc21` [DIAZEPAM] as the compound, how does the Activity (Mus musculus [3]) read?
**A.** The Activity was “Active”.

**Q.** What about the Activity (Brain [4]) of the same compound?
**A.** The Activity was 55.9%.

**Q.** Which Activity (Mus musculus [5]) does the source give for `Cc1c(C(=O)N(C)Cc2ccccc2)c2ccccc2n2cnc(C(=O)OC(C)(C)C)c12` here?
**A.** Its Activity is “Non-toxic”.

**Q.** What about the Ki [1] of the same compound?
**A.** Its Ki is 2.6 nM.

**Q.** And the Activity (Mus musculus [6])?
**A.** The Activity was “Non-toxic”.

**Q.** And the Ratio Ki (Bos taurus [7])?
**A.** The Ratio Ki was 1.

**Q.** And the Activity (Mus musculus [8])?
**A.** Its Activity is “inactive”.

**Q.** And the Time (Mus musculus [9])?
**A.** Its Time is “<=77.9 s”.

**Q.** What about the Activity (Mus musculus [10]) of the same compound?
**A.** Its Activity is “inactive”.

**Q.** What about the Activity (Mus musculus [11]) of the same compound?
**A.** Its Activity is “inactive”.

**Q.** And the Time (Mus musculus [12])?
**A.** Its Time is “<=139.2 s”.

**Q.** And the Antagonist activity (Rattus norvegicus [13])?
**A.** Its Antagonist activity is “Active”.

**Q.** Which Time (Mus musculus [14]) does the source give for `CCCCN(C)C(=O)c1cc2c(C(=O)OC(C)(C)C)ncn2c2ccccc12` here?
**A.** The Time was 167.2 s.

**Q.** What about the Activity (Mus musculus [15]) of the same compound?
**A.** The Activity was “Dose-dependent effect”.

**Q.** What about the Activity (Mus musculus [5]) of the same compound?
**A.** Its Activity is “Non-toxic”.

**Q.** And the Ki [1]?
**A.** Its Ki is 1.8 nM.

**Q.** What about the Activity (Mus musculus [6]) of the same compound?
**A.** Its Activity is “Non-toxic”.

**Q.** And the Ratio Ki (Bos taurus [7])?
**A.** The Ratio Ki was 0.62.

**Q.** What about the Time (Mus musculus [16]) of the same compound?
**A.** The Time was 73.5 s.

**Q.** What about the Activity (Mus musculus [8]) of the same compound?
**A.** The Activity was “Active”.

**Q.** And the Time (Mus musculus [17])?
**A.** The Time was 144.8 s.

**Q.** What about the Activity (Rattus norvegicus [18]) of the same compound?
**A.** The Activity was “Active”.

**Q.** With `CCCN(CCC)C(=O)c1c(C)c2c(C(=O)OCC)ncn2c2ccccc12` as the compound, how does the Activity (Mus musculus [5]) read?
**A.** Its Activity is “Non-toxic”.

**Q.** And the Ki [1]?
**A.** The Ki was 1.5 nM.

**Q.** And the Activity (Mus musculus [6])?
**A.** The Activity was “Non-toxic”.

**Q.** What about the Ratio Ki (Bos taurus [7]) of the same compound?
**A.** Its Ratio Ki is 1.3.

**Q.** What about the Activity (Mus musculus [8]) of the same compound?
**A.** The Activity was “Active”.

**Q.** What about the Time (Mus musculus [17]) of the same compound?
**A.** Its Time is 153.4 s.

**Q.** What about the Activity (Brain [19]) of the same compound?
**A.** The Activity was 44%.

**Q.** What about the Activity (Mus musculus [11]) of the same compound?
**A.** Its Activity is “Active”.

**Q.** And the Activity (Rattus norvegicus [20])?
**A.** The Activity was “Active”.

**Q.** For `CCCN(CCC)C(=O)c1cc2c(C(=O)OCC)ncn2c2ccc(F)cc12`, which Time (Mus musculus [14]) is on record?
**A.** Its Time is 181.4 s.

**Q.** What about the Activity (Mus musculus [5]) of the same compound?
**A.** Its Activity is “Non-toxic”.

**Q.** What about the Ki [1] of the same compound?
**A.** Its Ki is 0.44 nM.

**Q.** What about the Activity (Mus musculus [6]) of the same compound?
**A.** The Activity was “Non-toxic”.

**Q.** What about the Ratio Ki (Bos taurus [7]) of the same compound?
**A.** Its Ratio Ki is 0.8.

**Q.** And the Activity (Mus musculus [8])?
**A.** Its Activity is “Active”.

**Q.** And the Activity (Rattus norvegicus [18])?
**A.** Its Activity is “Active”.

**Q.** And the Activity (Mus musculus [21])?
**A.** The Activity was “Active”.

**Q.** And the Time (Mus musculus [22])?
**A.** The Time was 99.6 s.
